Where “and” joins values, the source holds several entries; their conditions need not be identical. Identical values can stand only once. Like-named read-outs stand apart in the source and are kept apart here. Marks after values point to notes of the source that are not given here. One block for each compound: values may come before it. Non-standard residues stand in square brackets, D forms with d. Residues, ends and D or L forms follow the SMILES beside them. 2Nal = N[C@@H](Cc1ccc2ccccc2c1)C(=O)O
How the values were obtained:
HeLa cells [1] = experiment: Apparent endosomal escape efficiency; format: cell-based; settings: for Apparent Endosomal Escape (γ, %): γ=(MFI^NF/MFI^Rho) of CPP over that of CPP 1 ×100%, 5 μM, 2 h
In short: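 HeLa cells were seeded at 1.5 × 10^5 per well and grown overnight, then given 5 μM peptide for 2 h at 37 °C in medium. Separate peptide preparations were labelled with pH-sensitive naphthofluorescein or with rhodamine B through a miniPEG linker. Cells were DPBS-washed, trypsinised, pelleted and resuspended in DPBS for flow cytometry. NF used 633-nm excitation (APC channel) and Rho used 561-nm excitation (PE channel). γ is the NF/Rho mean-fluorescence ratio normalised to the reference peptide.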

[2] = Calcein release from LUVs; settings: 20 μM peptide (Triton X-100 at 1%), over a 30-min period; Triton X-100 = 100%
In short: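 Large unilamellar vesicles with a lipid composition mimicking the late endosomal membrane were loaded with the small-molecule dye calcein. They were then exposed to the cyclic peptide, and release of calcein from the vesicles was followed.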

[3] = determined by fluorescence correlation spectroscopy; ref [42]; cited from earlier work
HeLa cells [4] = settings: Rho-labeled, relative to CPP 1 (100%), ref [40]; cited from earlier work
HeLa cells [5] = settings: NF-labeled, relative to CPP 1 (100%), ref [40]; cited from earlier work
HeLa cells [6] = settings: relative to CPP 1 (100%); ref [40]; cited from earlier work
HeLa cells [7] = experiment: Cytosolic entry of R9^NF in presence of unlabeled CPP, flow cytometry; format: cell-based; settings: 5 μM unlabeled CPP
In short: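 HeLa cells seeded at 1.5 × 10^5 per well, grown overnight, then exposed to naphthofluorescein-labeled R9 with or without 5 μM unlabeled cyclic CPP for 2 h in culture medium. Cells were washed twice with DPBS, detached with 0.25% trypsin, pelleted at 250G for 5 min, washed, resuspended in DPBS and read by flow cytometry for cytosolic NF fluorescence.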

HeLa cells [8] = experiment: Cellular uptake of FITC-labeled peptides, flow cytometry; format: cell-based; settings: 9 vs cFΦR4, 11 vs 6, 12 vs 7, 5 μM, 2 h
In short: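 Peptides carried an extra lysine on the Gln side chain, FITC-labelled at that lysine. HeLa cells were seeded at 1.5 × 10^5 per well, grown overnight and given 5 μM peptide for 2 h in culture medium. Cells were DPBS-washed twice, trypsin-detached, pelleted at 250G for 5 min, washed and resuspended in DPBS. Flow cytometry used 488-nm excitation and the FITC channel.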

HeLa cells [9] = experiment: Uptake of Rho-labeled CPPs under ATP depletion or at 4 °C, flow cytometry; format: cell-based
[10] = mouse, in vivo

Compound: N=C(N)NCCC[C@@H]1NC(=O)[C@H](CCCNC(=N)N)NC(=O)[C@H](CCCNC(=N)N)NC(=O)[C@H](Cc2ccc3ccccc3c2)NC(=O)[C@H](Cc2ccccc2)NC(=O)[C@H](CCC(N)=O)NC(=O)[C@H](CCCNC(=N)N)NC1=O [CPP 1, cyclo(FΦRRRRQ)] (cyclo(F[2Nal]RRRRQ))
- Apparent Endosomal Escape (γ, %) (HeLa cells [1]): 100%

Compound: RRRRRRRRR [R9, nonaarginine]
- Apparent Endosomal Escape (γ, %) (HeLa cells [1]): 40 ± 5%
- Calcein dye release from LUVs [2]: 1%
- Cytosolic Delivery Efficiency (%) [3]: 4.4%

Compound: Triton X-100
- Calcein dye release from LUVs [2]: 100%

Compound: YGRKKRRQRRR [Tat]
- Total Cellular Uptake (MFI^Rho, %) (HeLa cells [4]): 43 ± 3 ^b %
- Cytosolic Entry (MFI^NF, %) (HeLa cells [5]): 9.9 ± 1.7 ^b %
- Apparent Endosomal Escape (γ, %) (HeLa cells [6]): 23 ± 4 ^b %
- Cytosolic Delivery Efficiency (%) [3]: 2.0% and 2.0 ^c %

Compound: cyclo(FfΦRrRrQ) [CPP 12]
- Endosomal escape efficiency, fold relative to cFΦR4 (HeLa cells [1]): 4.0 fold
- Apparent Endosomal Escape (γ, %) (HeLa cells [1]): 402 ± 48%
- Effect on the cytosolic entry of R9^NF (HeLa cells [7]): minimal effect

- oral bioavailability [10]: demonstrated oral bioavailability
Compound: cyclo(fΦRrRrQ) [CPP 9]
- CPP activity (FITC uptake), fold more active than stereoisomer (HeLa cells [8]): 6 fold
- Endosomal escape efficiency, fold relative to cFΦR4 (HeLa cells [1]): 2.0 fold
- Apparent Endosomal Escape (γ, %) (HeLa cells [1]): 202 ± 20%
- Decrease of total cellular uptake efficiency by energy depletion (HeLa cells [9]; ATP depletion with sodium azide and 2-deoxyglucose): ~ 80%
- Reduction of cellular entry at 4 °C (HeLa cells [9]; incubation at 4 °C): ≥ 95%

Compound: penetratin
- Calcein dye release from LUVs [2]: 23%

From article PMC8562596 (Biochemistry, 2016)
